Reference: ChEMBL document CHEMBL1125279, “Neurochemistry of aging. 2. Design, synthesis, and biological evaluation of halomethyl analogues of choline with high affinity choline transport inhibitory activity” (J Med Chem, 1991)
pIC50: −log10 of the molar value.

Columns and labels:
Assay type in all cases: functional
Rattus norvegicus = species: Rattus norvegicus; assay: Concentration required to inhibit 50% of the transport of [3H]choline into synaptosomes, using rat hippocampal synaptosomes.; conditions: Hippocampus
How it was run: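 Rat hippocampus dissected on ice, homogenized in 0.32 M sucrose; P2 pellet (12000g, 20 min) resuspended in sucrose. Synaptosomes incubated with [3H]choline and increasing inhibitor concentrations, 8 min at 30 °C; filtered, washed three times, lysed in water, tritium counted. High-affinity uptake = standard-medium minus sodium-free accumulation, per mg protein (Lowry); IC50 from percent inhibition.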

Cavia porcellus [1] = species: Cavia porcellus; assay: Relative potency with respect to choline in isolated guinea pig ileum preparations.
Cavia porcellus [2] = species: Cavia porcellus; assay: Relative potency with respect to acetylcholine in isolated guinea pig ileum preparations.
How it was run: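 Guinea pig ileum segment in Tyrode's solution (NaCl 137 mM, KCl 2.68 mM, MgCl2 1.05 mM, CaCl2 1.80 mM, NaH2PO4 0.42 mM, NaHCO3 11.90 mM, glucose 5.55 mM), contents flushed. Contractions to 3–7 concentrations recorded by polygraph and compared against concentration responses to acetylcholine and choline.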

Row | Compound | pIC50 (Rattus norvegicus) | Relative potency (Cavia porcellus [1]) | Relative potency (Cavia porcellus [2])
1 | CC(O)C[N+](C)(C)CBr.[Br-] (stereo unspecified) | 4.25 | 0.04 | 
2 | CC1C[N+](C)(C)CO1.[Br-] (stereo unspecified) | 3.70 | 2 | 
3 | C[N+]1(C)CCOC1.[Br-] | 4.11 | 4.25 | 
4 | CC(=O)OCC[N+](C)(C)CI.[I-] |  |  | 0.11
5 | CC(=O)OCC[N+](C)(C)CBr.[Br-] |  |  | 0.05
6 | C[N+](C)(CBr)CCO.[Br-] | 6.06 | 0.14 | 
7 | C[N+](C)(CCl)CCO.[I-] | 6.04 | 0.13 | 
8 | CC(O)C[N+](C)(C)CCl.[I-] (stereo unspecified) | 3.89 | 0.05 | 
9 | CC(=O)OC(C)C[N+](C)(C)CI.[I-] (stereo unspecified) |  |  | 0.02
10 | C[N+](C)(CI)CCO.[I-] | 6.31 | 0.33 | 
11 | CC(O)C[N+](C)(C)CI.[I-] (stereo unspecified) | 4.30 | 0.1 | 
12 | CC(=O)OCC[N+](C)(C)CCl.[I-] |  |  | 0.09
13 | CC(=O)OCC[N+](C)(C)C.[I-] [ACETYLCHOLINE IODIDE] |  |  | 1
